The record followed here is ChEMBL document CHEMBL4619769, “N-Aryl-3-mercaptosuccinimides as Antivirulence Agents Targeting Pseudomonas aeruginosa Elastase and Clostridium Collagenases” (J Med Chem, 2020).

Data set [1] concerns the target T1, Elastase (Pseudomonas aeruginosa (strain ATCC 15692 / PAO1 / 1C / PRS 101 / LMG12228), UniProt P14756). The experiment in a line: Inhibition of Pseudomonas aeruginosa LasB using aminobenzoyl-Ala-Gly-Leu-Ala-p-nitro-benzyl-amide as fluorogenic substrate by fluorimetric assay.
In data set [2] the target is T1, Elastase. Kind of data set: Inhibition of Pseudomonas aeruginosa PA14 LasB using 2-Aminobenzoyl-AlaGly-Leu-Ala-4-Nitrobenzylamide as fluorogenic substrate preincubated for 15 mins followed by substrate addition measured after 60 mins by FRET assay. In outline: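 IC50 from at least two independent experiments, each run in duplicate. Thioacetate analogues were scored as percent inhibition at 200 μM.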

The test system of a further data set is HepG2. The experiment in a line: Cytotoxicity against human HepG2 cells assessed as reduction in cell viability by MTT assay. Type of data set: cell-based.
The test system of the next data set is HEK293. The experiment in a line: Cytotoxicity against HEK293 cells assessed as reduction in cell viability by MTT assay. The note with it: Homo sapiens. Type of data set: cell-based.
The subject of another data set is A549. The experiment in a line: Cytotoxicity against human A549 cells assessed as reduction in cell viability by MTT assay. Type of data set: cell-based.
Data set [3] can be described thus: Toxicity in 1 day post-fertilized zebrafish embryo AB measured up to 120 hrs post-fertilization by microscopic analysis. The arrangement: species or system Danio rerio. Conditions: in vivo, read-out: MTC. In outline: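 Embryos were placed singly per well, 10 per condition, in freshly prepared compound at 2–100 μM with 1% DMSO final. Defects, heart rate, touch-evoked locomotion and survival were scored daily by microscopy; read-out was maximum tolerated concentration.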

The next data set concerns Bacillus cereus. The experiment in a line: Ex vivo inhibition of Bacillus cereus Q1 ColQ1-mediated collagenolytic-activity in pig skin explant assessed as reduction in hydroxyproline release up to 400 uM preincubated for 1 hr followed by skin explant addition and measured upto 24 hrs by spectrophotometric assay. In outline: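 Pig skin explant punches, stored in DMEM with 15% glycerol at −80 °C, incubated in DMEM with 300 nM ColQ1, 4 mM CaCl2 and 10 μM ZnCl2. Compound pre-incubated with the enzyme mixture for 1 h at 37 °C, 5% CO2, then explant added, shaken at 300 rpm at 37 °C. Medium sampled at time points; hydroxyproline measured by absorbance against a hydroxyproline calibration curve.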

In the next data set the test system is Hathewaya histolytica. Kind of data set: Toxicity in Clostridium histolyticum DSM 1126 assessed as reduction in bacterial growth after 48 hrs. It counts as organism-based. The note with it: in vivo. The method in brief: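 Brain heart infusion broth; inoculum adjusted to McFarland 2 then prediluted 1:100. […] Means of at least two independent determinations.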

For a further data set, the system named is Pseudomonas aeruginosa. Kind of data set: Toxicity in Pseudomonas aeruginosa PA14 assessed as reduction in bacterial growth after 18 hrs. It counts as organism-based. Conditions: in vivo.
Another data set deals with T2, Collagenase ColH (Hathewaya histolytica, UniProt Q46085).
T2 sequence (Q46085 whole entry): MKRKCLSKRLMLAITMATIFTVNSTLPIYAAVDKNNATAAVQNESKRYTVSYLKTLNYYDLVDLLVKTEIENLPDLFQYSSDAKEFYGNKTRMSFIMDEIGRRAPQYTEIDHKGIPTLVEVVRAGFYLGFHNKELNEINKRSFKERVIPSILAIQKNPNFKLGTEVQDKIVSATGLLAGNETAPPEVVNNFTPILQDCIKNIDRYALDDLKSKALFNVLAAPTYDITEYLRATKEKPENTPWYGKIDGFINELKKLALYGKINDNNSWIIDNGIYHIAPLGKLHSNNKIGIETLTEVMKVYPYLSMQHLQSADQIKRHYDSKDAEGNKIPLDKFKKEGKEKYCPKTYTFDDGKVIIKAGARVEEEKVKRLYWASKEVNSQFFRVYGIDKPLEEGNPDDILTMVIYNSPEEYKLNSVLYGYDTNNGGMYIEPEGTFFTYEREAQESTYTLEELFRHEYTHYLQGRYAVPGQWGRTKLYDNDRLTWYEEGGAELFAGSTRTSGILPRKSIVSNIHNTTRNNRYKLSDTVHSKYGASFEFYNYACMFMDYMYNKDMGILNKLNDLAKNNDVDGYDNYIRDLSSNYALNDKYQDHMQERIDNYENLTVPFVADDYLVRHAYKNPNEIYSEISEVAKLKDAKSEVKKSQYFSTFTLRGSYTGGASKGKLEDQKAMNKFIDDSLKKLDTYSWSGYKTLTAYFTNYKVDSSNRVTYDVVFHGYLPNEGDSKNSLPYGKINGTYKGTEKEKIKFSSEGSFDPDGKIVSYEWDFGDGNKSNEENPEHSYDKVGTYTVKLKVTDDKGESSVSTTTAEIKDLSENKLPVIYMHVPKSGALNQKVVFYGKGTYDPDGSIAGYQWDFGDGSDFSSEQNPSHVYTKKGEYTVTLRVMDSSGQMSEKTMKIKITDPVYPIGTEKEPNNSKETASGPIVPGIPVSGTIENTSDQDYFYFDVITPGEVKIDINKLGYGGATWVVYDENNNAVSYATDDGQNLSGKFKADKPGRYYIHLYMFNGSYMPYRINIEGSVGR
The experiment in a line: Inhibition of Clostridium histolyticum ColH peptidase domain expressed in Escherichia coli BL21(DE3) cells using Mca-Ala-Gly-Pro-Pro-Gly-Pro-Dpa-Gly-Arg-NH2 as substrate preincubated for 1 hr followed by substrate addition measured for 2 mins by FRET assay. In outline: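 Peptidolytic ColH-PD activity read by FRET. Compounds were first screened at 1 μM (means of three independent experiments), then tested dose-response with the reducing agent TCEP present. IC50 values came from at least two independent experiments run in duplicate.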

Active and inactive are the calls of the source. The calls are words filed in the database; no cut-off is given here. Bounds are passed on as bounds.

T1 sequence (P14756 whole entry): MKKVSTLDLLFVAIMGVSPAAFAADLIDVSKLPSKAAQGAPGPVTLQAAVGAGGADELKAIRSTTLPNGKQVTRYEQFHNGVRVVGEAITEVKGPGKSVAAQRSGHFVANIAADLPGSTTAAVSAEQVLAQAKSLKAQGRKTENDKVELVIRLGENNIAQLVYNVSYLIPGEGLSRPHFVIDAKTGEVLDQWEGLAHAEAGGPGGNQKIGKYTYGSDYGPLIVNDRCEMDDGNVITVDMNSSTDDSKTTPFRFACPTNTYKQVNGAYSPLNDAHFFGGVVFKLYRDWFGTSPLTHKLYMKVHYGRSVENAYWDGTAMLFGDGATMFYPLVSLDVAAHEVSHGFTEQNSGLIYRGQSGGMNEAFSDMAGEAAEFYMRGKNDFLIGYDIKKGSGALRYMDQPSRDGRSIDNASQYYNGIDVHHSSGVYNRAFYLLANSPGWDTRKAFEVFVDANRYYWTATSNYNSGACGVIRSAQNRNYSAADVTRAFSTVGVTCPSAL

On to `NC(=O)[C@H](Cc1ccc(O)cc1)NC(=O)[C@H](Cc1c[nH]c2ccccc12)NC(=O)CS`, for which the Ki at Elastase [1] was found to be 0.0405 µM.

Turning to `CC(=O)SC1CC(=O)N(c2ccc(Cl)c(Cl)c2)C1=O` (stereo unspecified), the IC50 on Elastase [2] was more than 200 µM.

As to `CC(=O)c1ccc(N2C(=O)CC(S)C2=O)cc1` (stereo unspecified), the IC50 in the data set with HepG2, with HEK293 and in the data set with A549 was more than 100 µM in each case. For the same compound, in data set [3], the MNTC was not below 30 µM. The inhibition entry with Bacillus cereus is “Active”. The MIC with Hathewaya histolytica was more than 100 µM.

`O=C1CC(CS)C(=O)N1c1ccc(Cl)c(Cl)c1` (stereo unspecified): in the data set with Pseudomonas aeruginosa, the MIC is more than 100 µM.

Regarding `O=C1CC(S)C(=O)N1c1ccc(Cl)c(Cl)c1` (stereo unspecified), the IC50 with HepG2, in the data set on HEK293 and with A549 was more than 100 µM in each case. Further, the MIC in the data set with Pseudomonas aeruginosa was more than 100 µM.

`CC(=O)SCC1CC(=O)N(c2ccc(Cl)c(Cl)c2)C1=O` (stereo unspecified) showed an IC50 against Elastase [2] of more than 200 µM.

Turning to `COc1ccc(N2C(=O)CC(CSC(C)=O)C2=O)cc1` (stereo unspecified), on Elastase [2], the IC50 is more than 200 µM.

As to `COc1ccc(N2C(=O)CC(SC(C)=O)C2=O)cc1` (stereo unspecified), at Elastase [2], the IC50 is more than 200 µM.

`CC(=O)SCC1CC(=O)N(c2ccc(C(C)=O)cc2)C1=O` (stereo unspecified) came in with an IC50 on Elastase [2] of more than 200 µM.

`CC(=O)c1ccc(NC(=O)CS)cc1`: the IC50 was 0.017 µM against Collagenase ColH, more than 100 µM with HepG2, more than 100 µM in the data set on HEK293 and more than 100 µM in the data set on A549.

`CC(=O)SC1CC(=O)N(c2ccc(OC(F)(F)F)c(Cl)c2)C1=O` (stereo unspecified) registered an IC50 on Elastase [2] of more than 200 µM.

Turning to `O=C(CS)Nc1ccc(Cl)c(Cl)c1`, the IC50 in the data set with HepG2, with HEK293 and in the data set on A549 was more than 100 µM throughout. Moreover, the MNTC in [3] was 10 µM.

Consider `O=C1CC(CS)C(=O)N1c1ccc(F)c(F)c1` (stereo unspecified), for which, in the data set with Pseudomonas aeruginosa, the MIC was more than 100 µM.

As for `CC(=O)SCC1CC(=O)N(c2ccccc2)C1=O` (stereo unspecified), at Elastase [2], the IC50 was more than 200 µM.

`CC(=O)c1ccc(N2C(=O)CC(CS)C2=O)cc1` (stereo unspecified) returned an IC50 against Elastase [2] of more than 200 µM.

Consider `O=C1CC(S)C(=O)N1c1ccc(F)c(F)c1` (stereo unspecified), for which the MNTC in data set [3] was not below 30 µM. In addition, the MIC in the data set with Pseudomonas aeruginosa is more than 100 µM.
